# Key:
# Format in all cases: functional
# Acinetobacter pittii [1] = assay: Antibacterial activity against Acinetobacter genomosp. 3 isolate 128 by Etest method in presence of efflux pump inhibitor PAN
# Acinetobacter pittii [2] = assay: Antibacterial activity against Acinetobacter genomosp. 3 isolate 128 by Etest method in presence of cloxacillin and efflux pump inhibitor CCCP
# Escherichia coli [3] = assay: Antibacterial activity against Escherichia coli DH5alpha by Etest method
# Outline: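 E. coli DH5α host strain, grown at 37°C in LB medium. MICs of β-lactams determined by Etest following the manufacturer's instructions.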
# Acinetobacter pittii [4] = assay: Antibacterial activity against Acinetobacter genomosp. 3 isolate 60 by Etest method in presence of cloxacillin and efflux pump inhibitor PAN
# Acinetobacter pittii [5] = assay: Antibacterial activity against Acinetobacter genomosp. 3 isolate 21 by Etest method in presence of efflux pump inhibitor PAN
# Acinetobacter pittii [6] = assay: Antibacterial activity against Acinetobacter genomosp. 3 isolate 20 by Etest method
# Outline: (§1)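 MICs for AG3 clinical isolates were read by Etest following the manufacturer's instructions. Isolates were stored at –80°C in 10% Brucella glycerol broth before testing.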
# Acinetobacter pittii [7] = assay: Antibacterial activity against Acinetobacter genomosp. 3 isolate 52 by Etest method in presence of efflux pump inhibitor PAN
# Acinetobacter pittii [8] = assay: Antibacterial activity against Acinetobacter genomosp. 3 isolate 56 by Etest method in presence of cloxacillin and efflux pump inhibitor CCCP
# Acinetobacter pittii [9] = assay: Antibacterial activity against Acinetobacter genomosp. 3 isolate 60 by Etest method in presence of cloxacillin; outline: as §1
# Acinetobacter pittii [10] = assay: Antibacterial activity against Acinetobacter genomosp. 3 isolate 67 by Etest method in presence of cloxacillin and efflux pump inhibitor CCCP
# Acinetobacter pittii [11] = assay: Antibacterial activity against Acinetobacter genomosp. 3 isolate 69 by Etest method in presence of cloxacillin and efflux pump inhibitor PAN
# Acinetobacter pittii [12] = assay: Antibacterial activity against Acinetobacter genomosp. 3 isolate 14 by Etest method in presence of cloxacillin and efflux pump inhibitor PAN
# Acinetobacter pittii [13] = assay: Antibacterial activity against Acinetobacter genomosp. 3 isolate 52 by Etest method in presence of cloxacillin and efflux pump inhibitor PAN
# Acinetobacter pittii [14] = assay: Antibacterial activity against Acinetobacter genomosp. 3 isolate 243 by Etest method in presence of cloxacillin; outline: as §1
# Acinetobacter pittii [15] = assay: Antibacterial activity against Acinetobacter genomosp. 3 isolate 128 by Etest method in presence of cloxacillin and efflux pump inhibitor PAN
# Escherichia coli [16] = assay: Antibacterial activity against Escherichia coli DH5alpha carrying ampC gene of Acinetobacter genomosp. 3 isolate 14 by Etest method
# Outline: (§2)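 E. coli DH5α expressing the AG3 isolate ampC gene, PCR-amplified (high-fidelity system, 28 cycles) and cloned into BamHI/HindIII sites of pBGS18 (kanamycin marker) under the CTX-M-14 β-lactamase promoter. Grown at 37°C in LB, with kanamycin 50 µg/ml when needed. β-Lactam MICs determined by Etest per the manufacturer's instructions.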
# Acinetobacter pittii [17] = assay: Antibacterial activity against Acinetobacter genomosp. 3 isolate 90 by Etest method in presence of efflux pump inhibitor PAN
# Acinetobacter pittii [18] = assay: Antibacterial activity against Acinetobacter genomosp. 3 isolate 109 by Etest method in presence of cloxacillin; outline: as §1
# Escherichia coli [19] = assay: Antibacterial activity against Escherichia coli DH5alpha carrying ampC gene of Acinetobacter genomosp. 3 isolate 109 by Etest method; outline: as §2
# Escherichia coli [20] = assay: Antibacterial activity against Escherichia coli DH5alpha carrying ampC gene of Acinetobacter genomosp. 3 isolate 65 by Etest method; outline: as §2
# Acinetobacter pittii [21] = assay: Antibacterial activity against Acinetobacter genomosp. 3 isolate 60 by Etest method in presence of efflux pump inhibitor CCCP
# Escherichia coli [22] = assay: Antibacterial activity against Escherichia coli DH5alpha carrying ampC gene of Acinetobacter genomosp. 3 isolate 20 by Etest method; outline: as §2
# Escherichia coli [23] = assay: Antibacterial activity against Escherichia coli DH5alpha carrying ampC gene of Acinetobacter genomosp. 3 isolate 56 by Etest method; outline: as §2
# Acinetobacter pittii [24] = assay: Antibacterial activity against Acinetobacter genomosp. 3 isolate 20 by Etest method in presence of cloxacillin; outline: as §1
# Acinetobacter pittii [25] = assay: Antibacterial activity against Acinetobacter genomosp. 3 isolate 103 by Etest method in presence of efflux pump inhibitor CCCP
# Acinetobacter pittii [26] = assay: Antibacterial activity against Acinetobacter genomosp. 3 isolate 52 by Etest method in presence of cloxacillin; outline: as §1
# Acinetobacter pittii [27] = assay: Antibacterial activity against Acinetobacter genomosp. 3 isolate 128 by Etest method in presence of cloxacillin; outline: as §1
# Acinetobacter pittii [28] = assay: Antibacterial activity against Acinetobacter genomosp. 3 isolate 14 by Etest method in presence of cloxacillin and efflux pump inhibitor […]
# Acinetobacter pittii [29] = assay: Antibacterial activity against Acinetobacter genomosp. 3 isolate 67 by Etest method in presence of efflux pump inhibitor PAN
# Acinetobacter pittii [30] = assay: Antibacterial activity against Acinetobacter genomosp. 3 isolate 65 by Etest method in presence of cloxacillin and efflux pump inhibitor CCCP
# Acinetobacter pittii [31] = assay: Antibacterial activity against Acinetobacter genomosp. 3 isolate 21 by Etest method in presence of cloxacillin and efflux pump inhibitor CCCP
# Acinetobacter pittii [32] = assay: Antibacterial activity against Acinetobacter genomosp. 3 isolate 195 by Etest method in presence of efflux pump inhibitor CCCP
# Acinetobacter pittii [33] = assay: Antibacterial activity against Acinetobacter genomosp. 3 isolate 14 by Etest method in presence of efflux pump inhibitor PAN
# Acinetobacter pittii [34] = assay: Antibacterial activity against Acinetobacter genomosp. 3 isolate 243 by Etest method in presence of efflux pump inhibitor CCCP
# Acinetobacter pittii [35] = assay: Antibacterial activity against Acinetobacter genomosp. 3 isolate 90 by Etest method; outline: as §1
# Acinetobacter pittii [36] = assay: Antibacterial activity against Acinetobacter genomosp. 3 isolate 14 by Etest method in presence of efflux pump inhibitor CCCP
# Acinetobacter pittii [37] = assay: Antibacterial activity against Acinetobacter genomosp. 3 isolate 128 by Etest method; outline: as §1
# Acinetobacter pittii [38] = assay: Antibacterial activity against Acinetobacter genomosp. 3 isolate 20 by Etest method in efflux pump inhibitor CCCP
# Acinetobacter pittii [39] = assay: Antibacterial activity against Acinetobacter genomosp. 3 isolate 52 by Etest method of efflux pump inhibitor CCCP
# Acinetobacter pittii [40] = assay: Antibacterial activity against Acinetobacter genomosp. 3 isolate 60 by Etest method; outline: as §1
# Acinetobacter pittii [41] = assay: Antibacterial activity against Acinetobacter genomosp. 3 isolate 67 by Etest method in presence of cloxacillin; outline: as §1
# Acinetobacter pittii [42] = assay: Antibacterial activity against Acinetobacter genomosp. 3 isolate 56 by Etest method in presence of cloxacillin; outline: as §1
# Acinetobacter pittii [43] = assay: Antibacterial activity against Acinetobacter genomosp. 3 isolate 69 by Etest method in presence of efflux pump inhibitor CCCP
# Acinetobacter pittii [44] = assay: Antibacterial activity against Acinetobacter genomosp. 3 isolate 243 by Etest method in presence of cloxacillin and efflux pump inhibitor PAN
# Acinetobacter pittii [45] = assay: Antibacterial activity against Acinetobacter genomosp. 3 isolate 14 by Etest method; outline: as §1
# Acinetobacter pittii [46] = assay: Antibacterial activity against Acinetobacter genomosp. 3 isolate 69 by Etest method in presence of cloxacillin; outline: as §1
# Acinetobacter pittii [47] = assay: Antibacterial activity against Acinetobacter genomosp. 3 isolate 67 by Etest method in presence of efflux pump inhibitor CCCP
# Acinetobacter pittii [48] = assay: Antibacterial activity against Acinetobacter genomosp. 3 isolate 195 by Etest method in presence of efflux pump inhibitor PAN
# Acinetobacter pittii [49] = assay: Antibacterial activity against Acinetobacter genomosp. 3 isolate 21 by Etest method in presence of efflux pump inhibitor CCCP
smiles,measurement,setting,value
CC(=O)OCC1=C(C(=O)O)N2C(=O)[C@@H](NC(=O)Cc3cccs3)[C@H]2SC1 [CEPHALOTHIN],MIC,Acinetobacter pittii [1],> 256 mg/L
same,MIC,Acinetobacter pittii [2],32 mg/L
same,MIC,Escherichia coli [3],3 mg/L
same,MIC,Acinetobacter pittii [4],> 256 mg/L
same,MIC,Acinetobacter pittii [5],> 256 mg/L
same,MIC,Acinetobacter pittii [6],> 256 mg/L
same,MIC,Acinetobacter pittii [7],> 256 mg/L
same,MIC,Acinetobacter pittii [8],16 mg/L
same,MIC,Acinetobacter pittii [9],> 256 mg/L
same,MIC,Acinetobacter pittii [10],24 mg/L
same,MIC,Acinetobacter pittii [11],> 256 mg/L
same,MIC,Acinetobacter pittii [12],128 mg/L
same,MIC,Acinetobacter pittii [13],> 256 mg/L
same,MIC,Acinetobacter pittii [14],192 mg/L
same,MIC,Acinetobacter pittii [15],48 mg/L
same,MIC,Escherichia coli [16],> 256 mg/L
same,MIC,Acinetobacter pittii [17],> 256 mg/L
same,MIC,Acinetobacter pittii [18],128 mg/L
same,MIC,Escherichia coli [19],> 256 mg/L
same,MIC,Escherichia coli [20],192 mg/L
same,MIC,Acinetobacter pittii [21],> 256 mg/L
same,MIC,Escherichia coli [22],> 256 mg/L
same,MIC,Escherichia coli [23],> 256 mg/L
same,MIC,Acinetobacter pittii [24],> 256 mg/L
same,MIC,Acinetobacter pittii [25],> 256 mg/L
same,MIC,Acinetobacter pittii [26],> 256 mg/L
same,MIC,Acinetobacter pittii [27],48 mg/L
same,MIC,Acinetobacter pittii [28],24 mg/L
same,MIC,Acinetobacter pittii [29],> 256 mg/L
same,MIC,Acinetobacter pittii [30],24 mg/L
same,MIC,Acinetobacter pittii [31],48 mg/L
same,MIC,Acinetobacter pittii [32],> 256 mg/L
same,MIC,Acinetobacter pittii [33],> 256 mg/L
same,MIC,Acinetobacter pittii [34],> 256 mg/L
same,MIC,Acinetobacter pittii [35],> 256 mg/L
same,MIC,Acinetobacter pittii [36],> 256 mg/L
same,MIC,Acinetobacter pittii [37],> 256 mg/L
same,MIC,Acinetobacter pittii [38],> 256 mg/L
same,MIC,Acinetobacter pittii [39],> 256 mg/L
same,MIC,Acinetobacter pittii [40],> 256 mg/L
same,MIC,Acinetobacter pittii [41],128 mg/L
same,MIC,Acinetobacter pittii [42],> 256 mg/L
same,MIC,Acinetobacter pittii [43],> 256 mg/L
same,MIC,Acinetobacter pittii [44],192 mg/L
same,MIC,Acinetobacter pittii [45],> 256 mg/L
same,MIC,Acinetobacter pittii [46],> 256 mg/L
same,MIC,Acinetobacter pittii [47],192 mg/L
same,MIC,Acinetobacter pittii [48],> 256 mg/L
same,MIC,Acinetobacter pittii [49],> 256 mg/L
C[C@@H](O)[C@H]1C(=O)N2C(C(=O)O)=C(S[C@@H]3CN[C@H](C(=O)N(C)C)C3)[C@H](C)[C@H]12 [MEROPENEM],MIC,Acinetobacter pittii [1],0.125 mg/L
same,MIC,Acinetobacter pittii [2],0.094 mg/L
same,MIC,Escherichia coli [3],0.008 mg/L
same,MIC,Acinetobacter pittii [4],0.75 mg/L
same,MIC,Acinetobacter pittii [5],0.47 mg/L
same,MIC,Acinetobacter pittii [6],6 mg/L
same,MIC,Acinetobacter pittii [7],0.38 mg/L
same,MIC,Acinetobacter pittii [8],0.125 mg/L
same,MIC,Acinetobacter pittii [9],0.75 mg/L
same,MIC,Acinetobacter pittii [10],0.19 mg/L
same,MIC,Acinetobacter pittii [11],0.38 mg/L
same,MIC,Acinetobacter pittii [12],0.38 mg/L
same,MIC,Acinetobacter pittii [13],0.5 mg/L
same,MIC,Acinetobacter pittii [14],0.125 mg/L
same,MIC,Acinetobacter pittii [15],0.19 mg/L
same,MIC,Escherichia coli [16],0.023 mg/L
same,MIC,Acinetobacter pittii [17],0.38 mg/L
same,MIC,Acinetobacter pittii [18],0.25 mg/L
same,MIC,Escherichia coli [19],0.032 mg/L
same,MIC,Escherichia coli [20],0.023 mg/L
same,MIC,Acinetobacter pittii [21],0.5 mg/L
same,MIC,Escherichia coli [22],0.023 mg/L
same,MIC,Escherichia coli [23],0.023 mg/L
same,MIC,Acinetobacter pittii [24],3 mg/L
same,MIC,Acinetobacter pittii [25],1 mg/L
same,MIC,Acinetobacter pittii [26],0.19 mg/L
same,MIC,Acinetobacter pittii [27],0.25 mg/L
same,MIC,Acinetobacter pittii [28],0.25 mg/L
same,MIC,Acinetobacter pittii [29],0.25 mg/L
same,MIC,Acinetobacter pittii [30],0.19 mg/L
same,MIC,Acinetobacter pittii [31],0.25 mg/L
same,MIC,Acinetobacter pittii [32],0.5 mg/L
same,MIC,Acinetobacter pittii [33],0.25 mg/L
same,MIC,Acinetobacter pittii [34],0.25 mg/L
same,MIC,Acinetobacter pittii [35],0.75 mg/L
same,MIC,Acinetobacter pittii [36],0.25 mg/L
same,MIC,Acinetobacter pittii [37],0.19 mg/L
same,MIC,Acinetobacter pittii [38],4 mg/L
same,MIC,Acinetobacter pittii [39],0.38 mg/L
same,MIC,Acinetobacter pittii [40],0.75 mg/L
same,MIC,Acinetobacter pittii [41],0.25 mg/L
same,MIC,Acinetobacter pittii [42],0.38 mg/L
same,MIC,Acinetobacter pittii [43],0.25 mg/L
same,MIC,Acinetobacter pittii [44],0.19 mg/L
same,MIC,Acinetobacter pittii [45],0.5 mg/L
same,MIC,Acinetobacter pittii [46],0.19 mg/L
same,MIC,Acinetobacter pittii [47],0.25 mg/L
same,MIC,Acinetobacter pittii [48],1 mg/L
same,MIC,Acinetobacter pittii [49],0.5 mg/L
